In ChEMBL document CHEMBL4043282, “Discovery of the First Potent, Selective, and Orally Bioavailable Signal Peptide Peptidase-Like 2a (SPPL2a) Inhibitor Displaying Pronounced Immunomodulatory Effects In Vivo” (J Med Chem, 2018):
Values after ≈ are worked out from the molar mass of the structure shown. Active and inactive are the calls of the source. No cut-off for these calls is given here.

Columns and labels:
[1] = biological target: T1, Signal peptide peptidase-like 2A (Homo sapiens, UniProt Q8TCT8); assay: Inhibition of human SPPL2a expressed in HEK293 cells using GAL4-VP16 fusedTNFalpha (1 to 76)-NTF as substrate after 24 hrs by Bright-Glo luciferase reporter gene assay; format: cell-based
T1 sequence (Q8TCT8 whole entry): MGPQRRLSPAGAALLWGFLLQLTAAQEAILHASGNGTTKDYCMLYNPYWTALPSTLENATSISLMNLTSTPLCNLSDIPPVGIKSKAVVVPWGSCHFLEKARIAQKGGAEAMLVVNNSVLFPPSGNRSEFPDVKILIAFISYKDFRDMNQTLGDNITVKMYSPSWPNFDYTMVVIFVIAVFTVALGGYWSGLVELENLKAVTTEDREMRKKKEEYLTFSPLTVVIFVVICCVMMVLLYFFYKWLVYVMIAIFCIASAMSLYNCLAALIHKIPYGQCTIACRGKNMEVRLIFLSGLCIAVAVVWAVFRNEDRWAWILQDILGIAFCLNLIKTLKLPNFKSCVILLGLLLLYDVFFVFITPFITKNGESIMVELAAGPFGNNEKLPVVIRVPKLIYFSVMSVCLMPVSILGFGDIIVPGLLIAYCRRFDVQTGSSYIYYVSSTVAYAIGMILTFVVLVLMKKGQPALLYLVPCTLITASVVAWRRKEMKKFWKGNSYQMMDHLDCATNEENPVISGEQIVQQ
Procedure, shortened: (§1)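 HEK293 cells transiently transfected with human SPPL2a, VP16-TNFα(aa1-76)-NTF substrate and Gal4-luciferase reporter (SPPL2a), or human Notch1-VP16-Gal4 plus Gal4-luciferase reporter relying on endogenous γ-secretase.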

[2] = Selectivity ratio of IC50 for human gamma-secretase expressed in HEK293 cells to IC50 for human SPPL2a expressed in HEK293 cells
Procedure, shortened: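 HEK293 transiently transfected: SPPL2a arm with human SPPL2a, VP16-TNFα(aa1-76)-NTF and Gal4-luciferase; γ-secretase arm with human Notch1-VP16-Gal4 plus reporter (endogenous γ-secretase). Compound added 3 h after plating, 10 μM–0.3 nM final, triplicate, 24 h at 37 °C; luminescence read. IC50 from concentration vs normalised luminescence; ratio of the two IC50s.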

[3] = Inhibition of human gamma-secretase expressed in HEK293 cells using Notch1-VP16-Gal4 as substrate after 24 hrs by Bright-Glo luciferase reporter gene assay; format: cell-based; details: HEK293, 24 h; procedure, shortened: as §1
Mus musculus [4] = assay: In vivo inhibition of SPPL2a in mouse assessed as increase in CD74/p8 accumulation in splenocytes at 100 mg/kg, po administered as single dose measured after 4 hrs by Western blot method; format: functional, organism-based
Mus musculus [5] = assay: In vivo inhibition of mouse gamma-secretase assessed as effect on Hes1 mRNA level in jejunum at 100 mg/kg, po administered as single dose by RT-PCR method; format: organism-based
Procedure, shortened: (§2)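 Thymus and jejunum excised into RNALater, 4 °C overnight, washed, frozen at −80 °C; total RNA from 10 mg tissue by MagNA Pure LC; Hes1 measured by TaqMan real-time PCR; significance by two-tailed heteroscedastic Student's t-test.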

Rattus norvegicus [6] = assay: Dose normalized AUC in Wistar rat at 10 mg/kg, po bid by LC/MS/MS analysis; format: ADME, organism-based; details: in vivo
Mus musculus [7] = assay: In vivo inhibition of SPPL2a in mouse assessed as increase in CD74/p8 accumulation in splenocytes at 10 to 100 mg/kg, po administered as single dose measured after 4 hrs by Western blot method; format: functional, organism-based
Mus musculus [8] = assay: In vivo inhibition of mouse gamma-secretase assessed as effect on Hes1 mRNA level in thymus at 100 mg/kg, po administered as single dose by RT-PCR method; format: organism-based; procedure, shortened: as §2
[9] = Inhibition of human SPP expressed in human U2OS cells using EGFP-labeled EnvSigSeq-SEAP as substrate after 24 hrs by Hoechst staining based high content imaging assay; format: cell-based
Procedure, shortened: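 Stable U-2 OS lines expressing human SPPL2a, SPPL2b or SPP constitutively (mouse SPPL2a line analogous, mouse TNFα(aa1-77)-NTF-EGFP-NLS) with doxycycline-inducible EGFP substrate. 3000 cells/well, 3−4 h, then 11-point inhibitor 100 μM to 1 nM, 0.9% DMSO, 5 μg/mL doxycycline, 24 h 37 °C. PFA fixed, Hoechst nuclei; nuclear minus cytoplasmic EGFP intensity; inhibition vs 0.5 μM reference and DMSO; IC50 by nonlinear regression.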

[10] = Octanol-buffer partition coefficient, log P of the compound by LC/MS/MS based shake flask method; format: physicochemical
[11] = biological target: T2, Signal peptide peptidase-like 2A (Mus musculus, UniProt Q9JJF9); assay: Inhibition of SPPL2a in mouse whole blood assessed as increase in CD74/p8 accumulation after 5.5 hrs by Western bot method
T2 sequence (Q9JJF9 whole entry): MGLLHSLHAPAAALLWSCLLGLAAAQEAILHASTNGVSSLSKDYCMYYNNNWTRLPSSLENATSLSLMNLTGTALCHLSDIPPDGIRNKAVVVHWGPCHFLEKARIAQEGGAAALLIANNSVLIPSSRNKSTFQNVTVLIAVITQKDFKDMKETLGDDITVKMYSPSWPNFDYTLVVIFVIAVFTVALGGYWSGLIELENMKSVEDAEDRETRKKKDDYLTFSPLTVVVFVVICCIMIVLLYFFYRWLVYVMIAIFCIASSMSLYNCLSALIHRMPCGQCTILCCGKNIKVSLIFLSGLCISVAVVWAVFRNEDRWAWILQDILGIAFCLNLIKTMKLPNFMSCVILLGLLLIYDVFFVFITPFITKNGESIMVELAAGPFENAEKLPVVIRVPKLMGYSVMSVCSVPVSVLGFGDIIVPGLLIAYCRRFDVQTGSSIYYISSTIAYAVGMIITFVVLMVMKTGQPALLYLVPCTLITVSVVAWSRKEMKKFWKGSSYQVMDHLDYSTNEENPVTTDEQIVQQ
Procedure, shortened: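 Mouse whole blood (200 μL) with compound from 20× stock, 0.5% DMSO final, 5.5 h at 37 °C, 5% CO2 with rotation. RBC lysis, washes, lysis in Tris pH 6.8/Triton/deoxycholate buffer; Western blot with rat anti-mouse CD74 (In-1); p8 band intensity normalized to CD74 full-length/β-actin for dose response.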

Rattus norvegicus [12] = assay: Dose normalized AUC in Sprague-Dawley rat at 3 mg/kg, po by LC/MS/MS analysis; format: ADME, organism-based; details: in vivo
Procedure, shortened: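 Female Sprague−Dawley rats catheterized (femoral artery/vein); cassette oral dosing 3 mg/kg per compound as aqueous Tween 80/CMC-Na suspension (0.5/0.5/99), 48 h after iv dose; arterial blood sampled over time into EDTA tubes; LC-MS/MS with QC acceptance 70−130%; noncompartmental PK.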

[13] = Clearance in Balb/c mouse at 5 mg/kg, iv by LC/MS/MS analysis; format: ADME, organism-based; details: in vivo
[14] = biological target: T2, Signal peptide peptidase-like 2A; assay: Inhibition of mouse SPPL2a in A20 cells assessed as CD74/p8 accumulation by flow cytometry; format: cell-based
[15] = Oral bioavailability in Sprague-Dawley rat at 1 mg/kg by LC/MS/MS analysis; format: ADME, organism-based; details: in vivo
[16] = Equilibrium solubility of the compound at pH 6.8 after 24 hrs by saturation shake flask based UV-HPLC method; format: physicochemical; details: buffer
[17] = Clearance in Sprague-Dawley rat at 1 mg/kg, iv by LC/MS/MS analysis; format: ADME, organism-based; details: in vivo
Procedure, shortened: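 Female Sprague−Dawley rats with femoral artery and vein catheters implanted 96−120 h beforehand; cassette dosing iv 1 mg/kg per compound in NMP/PEG200 (30:70); arterial blood into EDTA tubes at several times, frozen; LC-MS/MS vs standard curve with QCs within 70−130%; noncompartmental analysis.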

SMILES	IC50 [1] [nM]	Ratio IC50 [2]	IC50 [3] [nM]	logP [10]	other results
Cc1cccc(NC(=O)C[C@@H](C)C(=O)N[C@@H]2C(=O)N3CCCN3Cc3ccccc32)c1	70	9	610		
C[C@H](NC(=O)[C@@H](O)c1cc(F)cc(F)c1)C(=O)N[C@@H]1C(=O)N(C)c2ccccc2-c2ccccc21	10	<1	< 0.3		Activity (Mus musculus [4]): Active; Activity (Mus musculus [5]): Toxic; AUC/dose (Rattus norvegicus [6]): 63 nM·h; Activity (Mus musculus [7]): Active; Activity (Mus musculus [8]): Toxic; IC50 [9]: 50 nM
Cc1ncc(F)cc1NC(=O)C[C@@H](C)C(=O)N[C@@H]1C(=O)N2CCCN2Cc2ccccc21	44		8200	1.7	IC50 [11]: 50 nM; AUC/dose (Rattus norvegicus [12]): 157 nM·h; clearance [13]: 32 mL/min/kg; IC50 [14]: 97 nM; bioavailability [15]: 100%; solubility thermodynamic at 24 h [16]: > 1000 µM; clearance [17]: 34 mL/min/kg
Cc1ncc(F)cc1NC(=O)C[C@H](C(=O)N[C@@H]1C(=O)N2CCCN2C(=O)c2ccccc21)C1CC1			> 10000	1.6	IC50 [14]: 496 nM
Cc1ncc(F)cc1NC(=O)C[C@@H](C)C(=O)N[C@@H]1C(=O)N2CCCN2Cc2c(F)cccc21	76		7800	2.1	AUC/dose (Rattus norvegicus [12]): 1522 nM·h; IC50 [14]: 121 nM; bioavailability [15]: 54%; solubility thermodynamic at 24 h [16]: 257 µM (≈ 118 µg/mL); clearance [17]: 15 mL/min/kg
C[C@H](CC(=O)Nc1ccccc1C(F)(F)F)C(=O)N[C@@H]1C(=O)N2CCCN2Cc2ccccc21	2850	>3	> 10000		
Cc1ncccc1NC(=O)C[C@@H](C)C(=O)N[C@@H]1C(=O)N2CCCN2Cc2ccccc21	1020		> 10000		solubility thermodynamic at 24 h [16]: > 1000 µM
Cc1ncc(F)cc1NC(=O)C[C@@H](C)C(=O)N[C@@H]1C(=O)N2CCCN2C(=O)c2ccccc21			> 10000	0.9	
Cc1ccc(NC(=O)C[C@@H](C)C(=O)N[C@@H]2C(=O)N3CCCN3Cc3ccccc32)cc1			27		
C[C@H](CC(=O)Nc1cc(F)cc(F)c1)C(=O)N[C@@H]1C(=O)N2CCCN2Cc2ccccc21	5	3	17		
CC(C)C[C@H](NC(=O)OCc1ccccc1)C(=O)N[C@@H](CC(C)C)C(=O)NCC(=O)CNC(=O)[C@H](CC(C)C)NC(=O)[C@H](CC(C)C)NC(=O)OCc1ccccc1	6	>1666	> 10000		
